# From ChEMBL document CHEMBL2203076, “Kandenols A-E, eudesmenes from an endophytic Streptomyces sp. of the mangrove tree Kandelia candel” (2012)
# Experiments:
# Type in all cases: functional
# Bacillus subtilis = assay: Antimicrobial activity against Bacillus subtilis ATCC 6633 by broth microdilution method
# Mycolicibacterium vaccae = assay: Antimicrobial activity against Mycobacterium vaccae ATCC IMET 10670 by broth microdilution method
# Enterococcus faecalis = assay: Antimicrobial activity against vancomycin-resistant Enterococcus faecalis 1528 R10 by broth microdilution method
# How it was run: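 MIC read-out by standard broth microdilution against E. faecalis 1528 R10, run in the same panel as Bacillus subtilis ATCC 6633 and Mycobacterium vaccae IMET 10670.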
Structure (SMILES),MIC (Bacillus subtilis) [µg/mL],MIC (Mycolicibacterium vaccae) [µg/mL],MIC (Enterococcus faecalis) [µg/mL]
CC1=CC(=O)C[C@]2(C)C[C@@H](O)[C@H](C(C)(C)O)C[C@@H]12 (relative stereo) [KANDENOL A],50,12.5,> 100
O=C(O)c1cn(C2CC2)c2cc(N3CCNCC3)c(F)cc2c1=O [CIPROFLOXACIN],< 0.05,0.1,0.78
CC1=CC(=O)C[C@]2(C)CC[C@H](C(C)(C)O)C[C@@]12OO [KANDENOL D],50,25,> 100
CC1=CC(=O)C[C@]2(C)C[C@@H](O)[C@H](C(C)(C)O)C[C@@]12OO [KANDENOL C],> 100,12.5,> 100
CC1=CC(=O)C[C@]2(C)C[C@@H](O)[C@H](C(C)(C)O)C[C@@]12O (relative stereo) [KANDENOL B],50,12.5,> 100
CC1=CC(=O)C[C@]2(C)C[C@@H](O)[C@@H]3C[C@@]12OC3(C)C [KANDENOL E],50,12.5,> 100
